Experimental data as given in paper PMC3448169 (mBio, 2012).
“Also recorded” adds a separate entry of the source. Ends that are not written are not given here. * marks the point of attachment. Biotin = O=C1N[C@H]2[C@H](CS[C@H]2CCCCC(=O)*)N1; Ahx = NCCCCCC(=O)O

T1: rabbit muscle aldolase (Oryctolagus cuniculus, UniProt P00883)
T1 sequence (P00883 1-364): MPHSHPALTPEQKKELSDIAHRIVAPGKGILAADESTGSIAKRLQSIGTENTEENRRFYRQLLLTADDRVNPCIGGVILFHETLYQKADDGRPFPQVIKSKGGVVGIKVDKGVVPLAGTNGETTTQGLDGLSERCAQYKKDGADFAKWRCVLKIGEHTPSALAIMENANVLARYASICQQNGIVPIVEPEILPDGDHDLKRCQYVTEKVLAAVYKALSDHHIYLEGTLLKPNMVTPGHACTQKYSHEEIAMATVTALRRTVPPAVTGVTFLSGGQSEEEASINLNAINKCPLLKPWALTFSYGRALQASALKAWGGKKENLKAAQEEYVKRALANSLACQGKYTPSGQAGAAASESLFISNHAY

B1: RH1 C-terminal cytoplasmic tail peptide (peptide)
peptide: {Biotin-Ahx}-KQEDKEQEKQQQNDFVCDNNKMDDKSTQKYGRNQEEVMEISFDNDYI
B2: RH4 C-terminal cytoplasmic tail peptide (peptide)
peptide: {Biotin-Ahx}-EDEVEDEVEDEDENENEVENENEDFNDI
B3: rabbit muscle aldolase (enzyme, UniProt P00883 1-364, looked up)
chain: T1 sequence (P00883 1-364)

How the values were obtained:
[1] = biological target: BAEBL (EBA140) C-terminal cytoplasmic tail peptide (Plasmodium falciparum); test: SPR
GAPDH = test: SPR analysis of GAPDH binding to immobilized peptides; parameters: species or system yeast; conditions: curves did not fit the 1:1 or the two-state model, no KD determined
rabbit muscle aldolase [2] = biological target: T1, rabbit muscle aldolase; test: SPR analysis of aldolase binding to immobilized peptides; conditions: SPR sensorgrams, aldolase 50 to 800 nM
Procedure, shortened: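 CM5 chips at 25°C carried amine-coupled NeutrAvidin with captured biotinylated peptides (0.5 µg/ml). Rabbit muscle aldolase was injected in 10 mM HEPES pH 7.5/100 mM KCl/0.5 mM EDTA/1 mM MgCl₂/0.2% Tween 20, with F1-6P added in some runs. Flow was 20 µl/min, with 4 min association and 10 min dissociation, and glycine pH 2.5 regeneration. NeutrAvidin-only reference cells were subtracted. ka and kd came from global fits to a 1:1 Langmuir or a two-state model.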

yeast GAPDH = test: GAPDH pulldown assay with biotinylated peptides on streptavidin-agarose beads; assay type: binding; conditions: pulldown competition, 10 mM NADH
Procedure, shortened: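 Test peptides carried an N-terminal biotin–Ahx linker, were dissolved in 20 mM Tris-HCl pH 8.0 at 0.5 mg/ml, and were bound to streptavidin-agarose for 1 h at RT, then washed. After four washes, bound protein was boiled in reducing LDS buffer and run on 4–12% bis-Tris gels.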

rabbit muscle aldolase [3] = biological target: B3; test: SPR
[4] = biological target: B2; test: SPR
[5] = biological target: B1; test: SPR

yeast GAPDH (glyceraldehyde-3-phosphate dehydrogenase) (from UniProt P00359 1-332) (enzyme)
Kd [1]: 461 nM
ka1 (two-state model, step 1) [1]: 10200 M^-1 S^-1
kd1 (two-state model, step 1) [1]: 0.016 s⁻¹
kd2 (two-state model, step 2) [1]: 0.003 s⁻¹

YMFDQQINVVNSDLYSEGIYDDTTTF [JESEBL]
GAPDH binding by SPR (qualitative) (GAPDH): demonstrated binding
binding to aldolase by SPR (qualitative) (rabbit muscle aldolase [2]): not to bind; also recorded: no binding was seen
GAPDH binding on adding the cofactor NADH (yeast GAPDH): blocked

B1
Kd (rabbit muscle aldolase [3]): 61 nM

{Biotin-Ahx}-NDHLSNYADKEEIIEIVFDENEEKYF [RH2b C-terminal cytoplasmic tail peptide]
Kd (rabbit muscle aldolase [3]): 214 nM
koff (rabbit muscle aldolase [3]): 0.000183 s⁻¹
kon (rabbit muscle aldolase [3]): 856 M⁻¹ s⁻¹

B2
Kd (rabbit muscle aldolase [3]): 47 nM

B3
ka1 (two-state model, step 1) [4]: 16000 M^-1 S^-1
ka2 (two-state model, step 2) [4]: 0.012 s⁻¹
kd1 (two-state model, step 1) [4]: 0.034 s⁻¹
kd2 (two-state model, step 2) [4]: 0.000269 s⁻¹
ka1 (two-state model, step 1) [5]: 45400 M^-1 S^-1
ka2 (two-state model, step 2) [5]: 0.018 s⁻¹
kd1 (two-state model, step 1) [5]: 0.082 s⁻¹
kd2 (two-state model, step 2) [5]: 0.000647 s⁻¹

{Biotin-Ahx}-ETLGEEDKDLDEPEQFRLPEENEWN [TRAP (thrombospondin-related anonymous protein) C-terminal cytoplasmic tail peptide]
Kd (rabbit muscle aldolase [3]): 106 nM
